Measurements of several laboratories.
Compare with care: the assays were run in different laboratories.
Target: Rhodopsin kinase GRK1 (GRK1, Homo sapiens, UniProt Q15835)
One construct used (Q15835 1-563): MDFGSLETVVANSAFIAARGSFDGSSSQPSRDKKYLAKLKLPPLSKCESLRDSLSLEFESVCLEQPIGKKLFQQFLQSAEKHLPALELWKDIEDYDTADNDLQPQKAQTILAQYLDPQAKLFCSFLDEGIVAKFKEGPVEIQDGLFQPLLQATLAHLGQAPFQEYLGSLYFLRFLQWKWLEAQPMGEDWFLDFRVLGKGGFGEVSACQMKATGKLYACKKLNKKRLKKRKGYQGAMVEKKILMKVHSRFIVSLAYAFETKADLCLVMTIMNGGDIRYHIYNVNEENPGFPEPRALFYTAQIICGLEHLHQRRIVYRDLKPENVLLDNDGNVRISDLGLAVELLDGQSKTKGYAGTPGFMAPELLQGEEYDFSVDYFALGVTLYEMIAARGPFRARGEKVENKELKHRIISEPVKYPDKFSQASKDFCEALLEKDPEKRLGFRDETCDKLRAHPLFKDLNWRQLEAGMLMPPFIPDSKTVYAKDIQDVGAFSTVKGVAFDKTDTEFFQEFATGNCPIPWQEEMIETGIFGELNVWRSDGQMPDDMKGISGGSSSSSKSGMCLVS

| Structure (SMILES) | test | conditions | quantity | result |
| --- | --- | --- | --- | --- |
| CN1CC(Oc2cnc(C#N)cc2-c2ccn3nc(NC(=O)C4CC4)cc3c2)C1 | enzyme activity, inhibitor | 1 µM | inhibition | 1% |
| Cn1c2c(c3ccc(Cl)c(Cl)c31)C(C#N)C1(CCNCC1)NC2=O (racemic) | thermal stability, DSF | 10 µM | ΔTm | 2.4 °C |
| Cc1sc(C(=O)NC2COC2)cc1-n1cc(NC(=O)Nc2c(F)cccc2Cl)cn1 | enzyme activity, inhibitor | 10 µM | remaining activity | 113% |
| Cn1c2c(Cl)c(Cl)ccc2c2cn[nH]c(=O)c21 | thermal stability, DSF | 10 µM | ΔTm | 1.3 °C |
| O=C(N1CCS(=O)(=O)CC1)N1C[C@H](c2ccc(OC(F)(F)F)cc2)C[C@H](c2nc(C3CC3)no2)C1 | cell-free assay, competition with immobilised ligand | 1 µM | remaining binding | 92% |
| COc1cc(Cl)c(C(=O)N[C@@H](CN[C@H]2CC[C@@H](N)CC2)Cc2ccc(C#N)cc2)cc1-c1ccc(CN[C@H](C)c2ccc(C)cc2)o1 | enzyme activity, inhibitor | 1 µM | remaining activity | 100% |
| Cc1ccc(C(=O)Nc2ccc(CN3CCN(C)CC3)c(C(F)(F)F)c2)cc1C#Cc1cnc2cccnn12 | enzyme activity, inhibitor | 23.5 nM | remaining activity | 93% |
| C[C@H](c1ccc(F)cc1)N(Cc1cccc(C(=O)O)c1)C(=O)c1cnc2ccccc2c1 | cell-free assay, competition with immobilised ligand | 1 µM | remaining binding | 100% |
| Cc1ccc(NC(=O)c2ccc(C)c(C(F)(F)F)c2)cc1C#Cc1nn(C2CCC(O)CC2)c2ncnc(N)c12 (stereo not drawn) | cell-free assay | 10 µM | remaining signal | 94% |
| O=C(Nc1cnn(-c2csc(C(=O)NC3COC3)c2)c1)Nc1ccccc1Cl | enzyme activity, inhibitor | 5 µM | remaining activity | 91.9% |
| Cn1c2c(Cl)c(Cl)ccc2c2cc[nH]c(=O)c21 | thermal stability, DSF | 10 µM | ΔTm | 1.5 °C |
| CNCc1ccccc1-c1csc([C@H](C)Nc2nc(C)nc3cc(OC)c(OC)cc23)c1 | cell-free assay, competition with immobilised ligand | 1 µM | remaining binding | 100% |
| Cn1c2c(c3ccc(Cl)c(Cl)c31)C(C#N)C1(CCN(C(=O)OC(C)(C)C)CC1)NC2=O (racemic) | thermal stability, DSF | 10 µM | ΔTm | 0 °C |
| Cc1ccc(C(=O)NCc2ccsc2)cc1C#Cc1cn(C(C)C)c2ncnc(N)c12 | enzyme activity, inhibitor | 1 µM | activity vs control | 106% |
| NS(=O)(=O)c1cc(NC(=O)Cc2ccccc2)ccc1Oc1cccc(Cl)c1 | cell-free assay, competition with immobilised ligand | 1 µM | remaining binding | 83% |
